# According to ChEMBL document CHEMBL5705892, “MK-2206, an allosteric Akt inhibitor, enhances antitumor efficacy by standard chemotherapeutic agents or molecular targeted drugs in vitro and in vivo” (Mol Cancer Ther, 2010):
# Active and inactive are the calls of the source. The calls are words filed in the database; no cut-off is given here.
# Columns and labels:
# MDA-MB-468 [1] = test: Synergistic antiproliferative activity against lapatinib pretreated human MDA-MB-468 cells assessed as combination index at ED75 measured after 72 hrs by celltiter-glo assay; format: functional
# MDA-MB-453 = test: Synergistic antiproliferative activity against human MDA-MB-453 cells assessed as combination index at ED50 measured after 72 hrs in presence of docetaxel by celltiter-glo assay; format: functional
# Method in brief: (§1)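 Cells grown in RPMI 1640 with 10% heat-inactivated FBS at 37°C, 5% CO₂. Seeded at 2 to 3 × 10³ per well; drugs added 24 h later. […] Viability read as cellular ATP by CellTiter-Glo. CI calculated by Chou–Talalay from median-effect plots at ED50, ED75 and ED90.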
# HCC70 = test: Synergistic antiproliferative activity against human HCC70 cells assessed as combination index at ED75 treated 24 hrs prior to lapatinib and measured after 72 hrs by celltiter-glo assay; format: functional; conditions: time 96 hrs
# NCI-H23 = test: Synergistic antiproliferative activity against human NCI-H23 cells assessed as combination index at ED50 measured after 72 hrs in presence of erlotinib by celltiter-glo assay; format: functional
# [2] = Toxicity in human NCI-H292 cells xenografted CD-1 mouse assessed as death at 120 mg/kg, po administered 3 times per week for 2 weeks starting 2 hrs post-erlotinib treatment and measured during compound dosing; format: organism-based; conditions: in vivo, 336 h
# Method in brief: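 NCI-H292 cells in 50% Matrigel/PBS injected s.c. into flank of female CD1-nude mice; dosing began after 2 wk at mean tumour 0.2 cm³, n = 5/group. […] Body weight and signs monitored; treatment ended day 16.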
# SK-OV-3 [3] = test: Synergistic antiproliferative activity against human SK-OV-3 cells assessed as combination index at ED50 measured after 96 hrs in presence of lapatinib by celltiter-glo assay; format: functional
# [4] = biological target: RAC-alpha serine/threonine-protein kinase (Homo sapiens) (UniProt P31749); test: Inhibition of AKT phosphorylation at S473 residue in human NCI-H1993 cells at 3 umol/L measured after 4 to 24 hrs in presence of gemcitabine by MSD assay; conditions: time 4-24 hrs
# RAC-alpha serine/threonine-protein kinase (Homo sapiens), sequence (P31749 whole entry): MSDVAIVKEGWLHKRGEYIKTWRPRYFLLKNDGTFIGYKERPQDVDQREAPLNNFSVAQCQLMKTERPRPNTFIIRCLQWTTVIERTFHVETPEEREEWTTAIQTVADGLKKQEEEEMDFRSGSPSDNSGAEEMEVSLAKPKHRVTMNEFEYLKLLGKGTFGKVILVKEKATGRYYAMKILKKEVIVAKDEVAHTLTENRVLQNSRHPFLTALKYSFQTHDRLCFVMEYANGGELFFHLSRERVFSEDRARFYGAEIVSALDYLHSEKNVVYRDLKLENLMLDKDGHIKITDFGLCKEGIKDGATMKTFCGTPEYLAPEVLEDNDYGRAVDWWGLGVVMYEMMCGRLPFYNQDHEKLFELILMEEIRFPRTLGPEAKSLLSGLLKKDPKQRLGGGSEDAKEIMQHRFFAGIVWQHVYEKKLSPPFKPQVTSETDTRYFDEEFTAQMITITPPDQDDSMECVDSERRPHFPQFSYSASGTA
# SK-BR-3 [5] = test: Synergistic antiproliferative activity against human SK-BR-3 cells assessed as combination index at ED75 measured after 72 hrs in presence of lapatinib by celltiter-glo assay; format: functional
# SK-OV-3 [6] = test: Synergistic antiproliferative activity against human SK-OV-3 cells assessed as combination index at ED75 treated 24 hrs prior to lapatinib and measured after 72 hrs by celltiter-glo assay; format: functional; conditions: time 96 hrs
# [7] = biological target: RAC-alpha serine/threonine-protein kinase (Homo sapiens) (UniProt P31749); test: Inhibition of AKT phosphorylation at S473 residue in human NCI-H1993 cells at 3 umol/L measured after 4 to 24 hrs in presence of carboplatin by MSD assay; conditions: time 4-24 hrs
# [8] = Toxicity in human NCI-H460 cells xenografted CD1 nude mouse assessed as body weight loss at 120 mg/kg, po administered 3 times per week for 2 weeks measured on day 14 to 16 in presence of gemcitabine; format: organism-based; conditions: in vivo, 336 h, time 14-16 day
# Method in brief: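 NCI-H460 cells in 50% Matrigel/PBS injected s.c. into flank of CD1-nude mice; randomized at mean tumour 0.2 cm³ (n = 5). MK-2206 in 30% Captisol, 120 mg/kg p.o. days 0, 2, 4, 7, 9, 11. Carboplatin 50 mg/kg i.v. in saline days 0 and 7 (from day 12 after implant), or gemcitabine 100 mg/kg i.v. in saline days 0 and 7 (from day 8). Body weight monitored.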
# NCI-H1703 = test: Induction of apoptosis in human NCI-H1703 cells assessed as fold induction of capsase-3/7 activity measured after 24 to 48 hrs in presence of carboplatin by caspase-glo 3/7 assay; format: functional; conditions: time 24-48 hrs
# NCI-H292 [9] = test: Induction of apoptosis in human NCI-H292 cells assessed as increase in caspase-3/7 activity up to 3 umol/L measured after 48 hrs by caspase-glo 3/7 assay; format: functional, cell-based; conditions: dose <= 3.0 µmol/L
# Method in brief: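 Caspase-3/7 activity was measured by Caspase-Glo 3/7 and expressed as fold over DMSO vehicle control. The experiment was done twice.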
# NCI-H292 [10] = test: Antitumor activity against human NCI-H292 cells xenografted in CD-1 mouse assessed as tumor growth suppression at 120 mg/kg, po administered 3 times per week for 2 weeks starting 2 hrs post-erlotinib treatment and measured twice a week during compound dosing by caliper method; format: functional, organism-based
# Method in brief: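 Female CD1-nude mice carried s.c. NCI-H292 cells in Matrigel/PBS and were randomized at 0.2 cm³, n = 5. […] MK-2206 (30% Captisol) was given 2 h later at 120 mg/kg po on days 0, 2, 4, 7, 9, 11, or at 360 mg/kg on days 0 and 7. Control received vehicle. Caliper volume twice weekly.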
# A2780 [11] = test: Synergistic antiproliferative activity against human A2780 cells assessed as combination index at ED50 measured after 72 hrs in presence of 5-FU by celltiter-glo assay; format: functional
# Method in brief: (§2)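 Cells were seeded at 2–3 × 10³ per well in RPMI 1640 with 10% FBS. At 24 h, MK-2206 and the partner drug were added simultaneously at constant concentration ratios spanning each agent's IC₅₀, for 72 h. Growth was read as cellular ATP by CellTiter-Glo. CI was taken from median-effect plots of each agent alone and in combination (Chou–Talalay), at ED₅₀, ED₇₅ and ED₉₀.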
# MDA-MB-468 [12] = test: Synergistic antiproliferative activity against human MDA-MB-468 cells assessed as combination index at ED90 measured after 72 hrs in presence of docetaxel by celltiter-glo assay; format: functional
# A-431 = test: Synergistic antiproliferative activity against human A-431 cells assessed as combination index at ED90 measured after 72 hrs in presence of erlotinib by celltiter-glo assay; format: functional; method in brief: as §2
# NCI-H1299 = test: Synergistic antiproliferative activity against human NCI-H1299 cells assessed as combination index at ED90 measured after 72 hrs in presence of erlotinib by celltiter-glo assay; format: functional
# MDA-MB-468 [13] = test: Synergistic antiproliferative activity against human MDA-MB-468 cells assessed as combination index at ED50 treated 24 hrs prior to lapatinib and measured after 72 hrs by celltiter-glo assay; format: functional; conditions: time 96 hrs
# BT-474 = test: Synergistic antiproliferative activity against human BT-474 cells assessed as combination index at ED90 measured after 72 hrs in presence of docetaxel by celltiter-glo assay; format: functional; method in brief: as §1
# SK-BR-3 [14] = test: Synergistic antiproliferative activity against human SK-BR-3 cells assessed as combination index at ED75 measured after 72 hrs in presence of docetaxel by celltiter-glo assay; format: functional
# A2780 [15] = test: Synergistic antiproliferative activity against human A2780 cells assessed as combination index at ED50 measured after 72 hrs in presence of carboplatin by celltiter-glo assay; format: functional; method in brief: as §2
# MDA-MB-231 = test: Synergistic antiproliferative activity against human MDA-MB-231 cells assessed as combination index at ED50 measured after 72 hrs in presence of docetaxel by celltiter-glo assay; format: functional; method in brief: as §1
structure (smiles),measurement,setting,value
Cl.NC1(c2ccc(-c3nc4ccn5c(=O)[nH]nc5c4cc3-c3ccccc3)cc2)CCC1,CI75,MDA-MB-468 [1],0.18
same,CI50,MDA-MB-453,1.2
same,CI75,HCC70,0.18
same,CI50,NCI-H23,0.32
same,Activity,[2],Non-Toxic
same,CI50,SK-OV-3 [3],0.18
same,inhibition,[4],Active
same,CI75,SK-BR-3 [5],0.19
same,CI75,SK-OV-3 [6],0.18
same,inhibition,[7],Active
same,Activity,[8],Non-Toxic
same,fold change (FC),NCI-H1703,1.3
same,Activity,NCI-H292 [9],inactive
same,Activity,NCI-H292 [10],Active
same,CI50,A2780 [11],0.68
same,CI90,MDA-MB-468 [12],0.9
same,CI90,A-431,0.14
same,CI90,NCI-H1299,0.52
same,CI50,MDA-MB-468 [13],0.18
same,CI90,BT-474,0.7
same,CI75,SK-BR-3 [14],0.7
same,CI50,A2780 [15],0.49
same,CI50,MDA-MB-231,0.9
